Values after ≈ are worked out from the molar mass of the structure shown.
Tests used:
[1] = Selectivity index, ratio of CC50 for human Huh7.5.1 cells infected with HCV JFH-1 virus to EC50 for HCV JFH-1 virus
[2] = Cytotoxicity against human Huh7.5.1 cells assessed as ATP level by luminescence analysis; details: huh-7
Hepatitis C virus [3] = assay: microbe, parasite or virus in culture; assay type: functional, organism-based, Hepacivirus hominis; details: JFH-1, Huh-7.5.1, 48 h
[4] = (§1) Metabolic stability in rat liver microsomes assessed as half life by LC-MS/MS analysis in presence of NADPH
[5] = Metabolic stability in mouse liver microsomes assessed as half life by LC-MS/MS analysis in presence of NADPH
Hepatitis C virus [6] = assay: Antiviral activity against HCV genotype 1b pseudoparticle infected in human Huh7.5.1 cells assessed as inhibition of virus entry at 10 uM after 4 hrs by luciferase reporter gene assay; assay type: functional, Hepacivirus hominis; details: Huh-7, 4 h
[7] = Solubility of compound in phosphate buffer at pH 7.4
histamine H1 receptor = histamine H1 receptor (Homo sapiens, UniProt P35367); assay: in vitro; details: PathHunter cells
histamine H1 receptor, sequence (P35367 whole entry): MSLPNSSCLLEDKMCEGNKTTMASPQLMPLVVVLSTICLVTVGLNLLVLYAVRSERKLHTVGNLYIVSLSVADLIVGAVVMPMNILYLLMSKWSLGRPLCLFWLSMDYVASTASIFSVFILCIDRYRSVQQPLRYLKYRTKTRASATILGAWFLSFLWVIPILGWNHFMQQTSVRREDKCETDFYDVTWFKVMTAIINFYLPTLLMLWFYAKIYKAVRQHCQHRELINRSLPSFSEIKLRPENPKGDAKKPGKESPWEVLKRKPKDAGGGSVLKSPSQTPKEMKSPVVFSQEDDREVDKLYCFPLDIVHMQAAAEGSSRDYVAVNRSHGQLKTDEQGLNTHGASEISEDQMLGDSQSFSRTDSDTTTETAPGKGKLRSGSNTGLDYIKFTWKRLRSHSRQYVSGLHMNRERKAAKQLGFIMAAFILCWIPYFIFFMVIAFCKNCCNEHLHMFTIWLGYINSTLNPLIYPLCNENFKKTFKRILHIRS

Liver microsome [8] = assay: (§2) Metabolic stability in human liver microsomes assessed as half life by LC-MS/MS analysis in presence of NADPH
[9] = tested on: Vesicular stomatitis virus; assay: Antiviral activity against Vesicular stomatitis virus G pseudoparticle infected in human Huh7.5.1 cells at 10 uM after 4 hrs by luciferase reporter gene assay; assay type: functional; details: Huh-7, 4 h
Hepatitis C virus [10] = assay: Antiviral activity against HCV genotype 1a pseudoparticle infected in human Huh7.5.1 cells assessed as inhibition of virus entry at 10 uM after 4 hrs by luciferase reporter gene assay; assay type: functional, Hepacivirus hominis; details: subtype 1a, Huh-7, 4 h
Hepatitis C virus [11] = assay: Antiviral activity against HCV genotype 2a assessed as inhibition of RNA replication at 10 uM by cell-based replicon assay; assay type: functional, Hepacivirus hominis
How it was run: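 GT 2a subgenomic replicon cells were plated at 10^4/well and incubated overnight. They were then treated with compound (10 μM, or 3.2 or 1 μM for some compounds) for 48 h. Luciferase activity was read and expressed as % of DMSO.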

Liver microsome [12] = assay: as §1
Hepatitis C virus [13] = assay: microbe, parasite or virus in culture; assay type: functional, Hepacivirus hominis; details: Huh-7, 48 h
Murine leukemia virus = assay: Antiviral activity against Murine leukemia virus pseudoparticle infected in human Huh7.5.1 cells at 10 uM after 4 hrs by luciferase reporter gene assay; assay type: functional; details: Huh-7, 4 h
HepG2 = assay: Cytotoxicity against human HepG2 cells assessed as ATP level by luminescence analysis
[14] = as §2

Compound | selectivity ratio [1] | CC50 [2] [µM] | EC50 (Hepatitis C virus [3]) [µM] | further results
CC(=O)NCCOCCOCCOCCOCCN1CCN(C(c2ccccc2)c2ccc(Cl)cc2)CC1 (racemic) | > 588 | > 100 | 0.17 | 
CCN1CCN(C2c3ccccc3-c3ccc(Br)cc32)CC1 (stereo unspecified) | 32 | 53.1 | 1.68 | 
CC(C)(C)OC(=O)NCCOCCOCCOCCOCCN1CCN(C(c2ccccc2)c2ccc(Cl)cc2)CC1 (racemic) | 95 | 19 | 0.199 | 
[2H]C([2H])([2H])N1CCN([C@H](c2ccccc2)c2ccc(Cl)cc2)CC1 |  | 46.7 | 0.04 | 
O=C(O)COCCN1CCN(C(c2ccccc2)c2ccc(Cl)cc2)CC1 (racemic) [CETIRIZINE] |  |  | > 31.6 | 
Clc1ccc([C@H](c2ccccc2)N2CCN(C3CCCC3)CC2)cc1 | 1600 | 30.4 | 0.019 | 
[2H]C([2H])([2H])CN1CCN([C@H](c2ccccc2)c2ccc(Cl)cc2)CC1 |  | 81.5 |  | half-life [4]: 174 min
CN1CCCN(C(c2ccccc2)c2ccc(Cl)cc2)CC1 (racemic) [HOMOCHLORCYCLIZINE] | 225 | 12.8 | 0.057 | 
Clc1ccc([C@H](c2ccccc2)N2CCN(C3CCCCC3)CC2)cc1 | 69 | 12.3 | 0.177 | 
OCCOCCN1CCN(C(c2ccccc2)c2ccc(Cl)cc2)CC1 (racemic) [HYDROXYZINE] | 1330 | 42.6 | 0.032 | 
CN1CCC(N(c2ccccc2)c2ccccc2)CC1 | 21 | 56.8 | 2.72 | 
O=C1c2ccccc2C(=O)N1CCOCCN1CCN(C(c2ccccc2)c2ccc(Cl)cc2)CC1 (racemic) | > 65 | > 100 | 1.54 | 
OCCOCCN1CCN(C(c2ccc(Cl)cc2)c2ccc(Cl)cc2)CC1 |  |  |  | t1/2 [5]: 10 min; inhibition at 10 µM (Hepatitis C virus [6]): 80.8%; solubility kinetic [7]: 44.5 µg/mL (≈ 109 µM); inhibition at 2 h, 0.01 µM (histamine H1 receptor): 23.7%; t1/2 (Liver microsome [8]): > 30 min; inhibition at 10 µM [9]: 109%; inhibition at 10 µM (Hepatitis C virus [10]): 71.7%; inhibition at 10 µM (Hepatitis C virus [11]): 98.8%; t1/2 (Liver microsome [12]): 13.7 min; inhibition at 10 µM (Hepatitis C virus [13]): 1.8%; inhibition at 10 µM (Murine leukemia virus): 108%
CC(C)CN1CCN([C@@H](c2ccccc2)c2ccc(Cl)cc2)CC1 | 507 | 51.7 | 0.102 | 
FC(F)(F)CN1CCN([C@@H](c2ccccc2)c2ccc(Cl)cc2)CC1 |  | > 100 | > 31.6 | 
CCCN1CCN([C@H](c2ccccc2)c2ccc(Cl)cc2)CC1 | 2020 | 48.5 | 0.024 | 
CC(=O)N1CCN([C@@H](c2ccccc2)c2ccc(Cl)cc2)CC1 | 4 | 91.3 | 22 | 
[2H]C([2H])([2H])CN1CCN([C@@H](c2ccccc2)c2ccc(Cl)cc2)CC1 |  | 71.3 |  | 
CCCCN1CCN([C@H](c2ccccc2)c2ccc(Cl)cc2)CC1 | 209 | 40.8 | 0.195 | 
CCN1CCN([C@H](c2ccccc2)c2ccc(Cl)cc2)CC1 |  | 37.9 |  | half-life [4]: 132 min

Compound | selectivity ratio [1] | CC50 [2] [µM] | EC50 (Hepatitis C virus [3]) [µM] | further results
COc1ccc(CN2CCN([C@@H](c3ccccc3)c3ccc(Cl)cc3)CC2)c(OC)c1 | 84 | 38.4 | 0.456 | 
NC(=O)COCCN1CCN(C(c2ccccc2)c2ccc(Cl)cc2)CC1 (racemic) | > 910 | > 100 | 0.103 | 
FC(F)(F)CN1CCN([C@H](c2ccccc2)c2ccc(Cl)cc2)CC1 |  |  | > 31.6 | 
CCCN1CCN([C@@H](c2ccccc2)c2ccc(Cl)cc2)CC1 | 1240 | 39.7 | 0.032 | 
c1ccc(C(c2ccccc2)C2CCNCC2)cc1 | 451 | 32.5 | 0.072 | 
Clc1ccc(C(c2ccc(Cl)cc2)N2CCCCC2)cc1 | 4 | 69 | 17.4 | 
Clc1ccc([C@@H](c2ccccc2)N2CCNCC2)cc1 | 391 | 12.5 | 0.032 | 
CN1CCC(N(c2ccccc2)c2ccc(OC(C)(C)C)cc2)CC1 | 222 | 78.7 | 0.354 | 
Clc1ccc(C(c2ccc(Cl)cc2)N2CCOCC2)cc1 | 2 | 62.1 | 29.7 | 
[2H]C([2H])([2H])N1CCN([C@@H](c2ccccc2)c2ccc(Cl)cc2)CC1 |  | 77.9 | 0.063 | 
CCN1CCN(C(c2ccc(Cl)cc2)c2ccc(Cl)cc2)CC1 |  |  |  | t1/2 [5]: 12.6 min; CC50 (HepG2): 56 µM; inhibition at 10 µM (Hepatitis C virus [6]): 108%; solubility kinetic [7]: 17.7 µg/mL (≈ 50.7 µM); inhibition at 2 h, 0.01 µM (histamine H1 receptor): 31.7%; half-life [14]: 30 min; inhibition at 10 µM [9]: 110%; inhibition at 10 µM (Hepatitis C virus [10]): 76.6%; inhibition at 10 µM (Hepatitis C virus [11]): 128%; t1/2 (Liver microsome [12]): 2.2 min; inhibition at 10 µM (Hepatitis C virus [13]): 10.1%; inhibition at 10 µM (Murine leukemia virus): 96.5%
NCCOCCOCCOCCOCCN1CCN(C(c2ccccc2)c2ccc(Cl)cc2)CC1 (racemic) |  | 12.2 |  | t1/2 [5]: 29.1 min; CC50 (HepG2): 12.6 µM; inhibition at 10 µM (Hepatitis C virus [6]): 91.7%; solubility kinetic [7]: 46 µg/mL (≈ 90.9 µM); inhibition at 2 h, 0.01 µM (histamine H1 receptor): 54.1%; t1/2 (Liver microsome [8]): 26.2 min; inhibition at 10 µM [9]: 99.8%; inhibition at 10 µM (Hepatitis C virus [10]): 95.8%; inhibition at 10 µM (Hepatitis C virus [11]): 63.6%; t1/2 (Liver microsome [12]): 11.7 min; inhibition at 10 µM (Hepatitis C virus [13]): 1.4%; inhibition at 10 µM (Murine leukemia virus): 117%
CN1CCN([C@H](c2ccccc2)c2ccc(Cl)cc2)CC1 |  | 37.5 | 0.02 | 
CC(C)CN1CCN([C@H](c2ccccc2)c2ccc(Cl)cc2)CC1 | 251 | 58.2 | 0.232 | 
Clc1ccc(C(c2ccccc2)N2CCNCC2)cc1 (racemic) [NORCHLORCYCLIZINE] | 297 | 10.4 | 0.035 | 
CC(C)N1CCN([C@@H](c2ccccc2)c2ccc(Cl)cc2)CC1 | 2490 | 32.4 | 0.013 | 
c1ccc(C(c2ccccc2)c2ccncc2)cc1 | < 2 | 65.1 | > 31.6 | 
CCCCN1CCN([C@@H](c2ccccc2)c2ccc(Cl)cc2)CC1 | 740 | 31.1 | 0.042 | 
CN1CCN(C(c2ccccc2)c2ccc(Cl)cc2)CC1 (racemic) [CHLORCYCLIZINE] |  | 49.8 | 0.44 | t1/2 [5]: 36 min; inhibition at 10 µM (Hepatitis C virus [6]): 120%; inhibition at 2 h, 0.01 µM (histamine H1 receptor): 16%; t1/2 (Liver microsome [8]): 113 min; inhibition at 10 µM [9]: 105%; inhibition at 10 µM (Hepatitis C virus [10]): 92.5%; inhibition at 10 µM (Hepatitis C virus [11]): 102%; t1/2 (Liver microsome [12]): 4.6 min; inhibition at 10 µM (Hepatitis C virus [13]): 24.9%; inhibition at 10 µM (Murine leukemia virus): 124%

From ChEMBL document CHEMBL3769315 (J Med Chem, 2016)
